Molecules are shown by their SMILES.

A word on the IC50: it is the concentration that inhibits the measured activity by half. A word on the inhibition: it is the percentage by which the read-out fell short of the control.

Experiment [1] has as its target T1, 2-Hydroxyacid oxidase 1 (Mus musculus, UniProt Q9WU19).
T1 sequence (Q9WU19 whole entry): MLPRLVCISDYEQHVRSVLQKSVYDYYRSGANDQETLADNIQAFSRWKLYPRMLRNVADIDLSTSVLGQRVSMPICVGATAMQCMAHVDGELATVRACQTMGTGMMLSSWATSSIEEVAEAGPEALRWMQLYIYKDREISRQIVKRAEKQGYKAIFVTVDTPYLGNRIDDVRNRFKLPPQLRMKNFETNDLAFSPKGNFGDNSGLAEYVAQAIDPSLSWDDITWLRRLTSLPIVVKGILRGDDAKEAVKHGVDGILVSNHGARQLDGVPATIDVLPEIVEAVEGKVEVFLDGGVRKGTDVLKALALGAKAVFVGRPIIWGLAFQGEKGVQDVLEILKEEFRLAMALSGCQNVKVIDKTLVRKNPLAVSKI
The experiment in a line: Inhibition of mouse recombinant glycolate oxidase expressed in Escherichia coli using glycolate as substrate by sulfonated DCIP dye-based assay. Put shortly:
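Purified recombinant mGO (10 µL at 0.1 µg/µL) with saturating glycolate (22.2 mM) in 50 mM potassium phosphate pH 7. Compound at 0.2 µM–0.2 mM; H2O2 detected by HRP-coupled sulfonated DCIP/4-aminoantipyrine dye at 515 nm. IC50 from nonlinear dose-response fitting.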

Experiment [2] deals with T2, 2-Hydroxyacid oxidase 1 (Mus musculus) (UniProt Q9WU19).
T2 sequence (whole entry): T1 sequence (Q9WU19 whole entry)
Kind of experiment: Inhibition of mouse recombinant glycolate oxidase expressed in Escherichia coli at 25 uM using glycolate as substrate after 1 min by sulfonated DCIP dye-based assay relative to control.

The target in experiment [3] is T2, 2-Hydroxyacid oxidase 1 (Mus musculus). The experiment in a line: Inhibition of glycolate oxidase in C57BL/6 Agxt1-/- mouse hepatocytes using glycolate as substrate assessed as relative oxalate level at 10 uM after 24 hrs. The class given is cell-based. Put shortly:
(§1)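 Primary Agxt1-/- mouse hepatocytes in 6-well plates, serum-free Williams E with 5 mM glycolate, treated with 10 µM compound. Excreted oxalate measured 24 h later by oxalate oxidase–HRP colorimetric kit (595 nm) and expressed relative to untreated control. Mean ± SD, n = 3, one-way ANOVA.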

Experiment [4] has the same target. The experiment in a line: Inhibition of glycolate oxidase in C57BL/6 Agxt1-/- mouse hepatocytes using glycolate as substrate assessed as reduction in oxalate production at 10 uM after 24 hrs. The class given is cell-based. The essentials: as §1

Regarding `O=C(O)c1ccc(-c2ccc([N+](=O)[O-])cc2)cc1O`, the IC50 in experiment [1] was determined as 19.7 µM. In addition, in experiment [2], the inhibition was found to be 41.9%. Besides, the fold change (FC) in experiment [3] stood at 0.91.

Turning to `O=C(O)c1cc(-c2ccc(OCc3ccccc3)cc2)ccc1O`, the IC50 in experiment [1] was found to be 14.8 µM. The inhibition in experiment [2] came to 70.9%. The fold change (FC) in experiment [3] was 0.8.

For the compound `Nc1ccc(O)c(C(=O)O)c1` [MESALAMINE], the IC50 in experiment [1] worked out at 7.8 µM. Further, the inhibition in experiment [2] came out at 71.9%. Also, in experiment [3], the fold change (FC) turned out to be 0.88.

As for `O=C(O)c1cnc2cc(Cl)ccc2c1O`, the inhibition in experiment [2] worked out at 24.8%.

In the case of `COc1cc(-c2ccc(C=O)o2)ccc1C(=O)O`, the inhibition in experiment [2] was determined as 0%. Moreover, in experiment [3], the fold change (FC) amounted to 0.82.

As for `CC(=O)c1ccc(-c2ccc(C(=O)O)c(O)c2)s1`, in experiment [2], the inhibition was 28.1%. Moreover, the fold change (FC) in experiment [3] was 0.89.

For the compound `O=C(O)c1ccc(-c2ccsc2)cc1O`, in experiment [1], the IC50 is 21.6 µM. The inhibition in experiment [2] is 41.4%. In addition, the fold change (FC) in experiment [3] amounted to 0.99.

On to `O=Cc1ccc(-c2ccc(O)c(C(=O)O)c2)s1`, for which the IC50 in experiment [1] turned out to be 9.4 µM. Also, the inhibition in experiment [2] worked out at 52.1%. Further, the fold change (FC) in experiment [3] came to 0.93.

For `O=C(O)c1cccc(F)c1O`, the inhibition in experiment [2] is 13.5%.

For the compound `O=Cc1ccc(-c2ccc(C(=O)O)c(O)c2)s1`, the inhibition in experiment [2] was 28.7%. In experiment [3], the fold change (FC) amounted to 1.

Turning to `COc1ccc(COc2ccc(-c3ccc(O)c(C(=O)O)c3)cc2)cc1`, the IC50 in experiment [1] worked out at 9.5 µM. For the same compound, the inhibition in experiment [2] amounted to 83.8%. Further, the fold change (FC) in experiment [3] was 1.07.

With `O=C(O)c1ccc(-c2ccc(CO)o2)cc1O`, the IC50 in experiment [1] stood at 7.9 µM. Moreover, the inhibition in experiment [2] was 85.7%. For the same compound, the fold change (FC) in experiment [3] was 0.88.

In the case of `O=Cc1ccc(-c2ccc(C(=O)O)c(O)c2)o1`, the IC50 in experiment [1] stood at 34.5 µM. Also, the inhibition in experiment [2] worked out at 82.8%. For the same compound, the fold change (FC) in experiment [3] was found to be 0.88.

Turning to `O=C(O)c1ccc(-c2ccccc2COc2cc(F)cc(F)c2)cc1O`, the IC50 in experiment [1] was 8.3 µM. Further, the inhibition in experiment [2] is 77.7%. The fold change (FC) in experiment [3] is 0.72.

For `COc1cccc(-c2ccc(C(=O)O)c(O)c2)c1`, the IC50 in experiment [1] stood at 19.5 µM. Moreover, the inhibition in experiment [2] was 50.9%. Moreover, in experiment [3], the fold change (FC) came out at 0.83.

`O=C(O)c1cc2cc(Br)ccc2cc1O`: the IC50 in experiment [1] worked out at 39.9 µM. Moreover, the inhibition in experiment [2] is 42.3%. Besides, the fold change (FC) in experiment [3] was determined as 0.99.

Consider `O=C(O)c1cc(-c2ccsc2)ccc1O`, for which the inhibition in experiment [2] was 25.2%. Further, the fold change (FC) in experiment [3] came to 0.94.

As to `O=Cc1ccc(-c2ccc3cc(O)c(C(=O)O)cc3c2)o1`, the inhibition in experiment [2] was determined as 26.2%.

On to `O=C(O)c1ccccc1O`, for which the inhibition in experiment [2] was determined as 18.5%.

As for `O=C(O)c1ccc(-c2ccc(C(=O)O)c(O)c2)o1`, the inhibition in experiment [2] is 0%.

Take `Cn1nccc1-c1ccc(C(=O)O)c(O)c1`: the inhibition in experiment [2] worked out at 16.2%. In addition, the fold change (FC) in experiment [3] turned out to be 0.93.

`CC(=O)c1ccc(O)c(C(=O)O)c1`: the inhibition in experiment [2] amounted to 22.1%.

`O=C(O)c1ccc(-c2ccc(O)cc2)cc1O`: the IC50 in experiment [1] was found to be 13.5 µM. Also, the inhibition in experiment [2] was found to be 61.3%. Also, in experiment [3], the fold change (FC) came to 0.82.

For `O=C(O)c1cc(-c2ccc(CO)o2)ccc1O`, the IC50 in experiment [1] came out at 4.6 µM. Also, in experiment [2], the inhibition was 98%. Further, in experiment [3], the fold change (FC) is 0.88.

Regarding `O=C(O)c1cc([N+](=O)[O-])c(-c2ccco2)cc1O`, in experiment [2], the inhibition stood at 5.9%. Besides, the fold change (FC) in experiment [3] was determined as 0.86.

`O=Cc1ccc(-c2ccc(C(=O)O)c(CO)c2)o1`: the inhibition in experiment [2] is 0%. In addition, in experiment [3], the fold change (FC) turned out to be 0.98.

For `O=C(O)c1ccc(-c2ccco2)cc1O`, the IC50 in experiment [1] came out at 39.3 µM. Besides, the inhibition in experiment [2] stood at 35.8%. For the same compound, in experiment [3], the fold change (FC) is 0.87.

Regarding `O=C(O)c1cc2ccccc2c(/N=N/c2cc(C(F)(F)F)ccc2Cl)c1O`, the inhibition in experiment [2] worked out at 47.4%. In experiment [3], the fold change (FC) amounted to 0.91.

For the compound `O=C(O)c1ccc(Cl)cc1O`, in experiment [2], the inhibition is 20.8%.

For `O=C(O)c1ccc(-c2cccs2)cc1O`, in experiment [1], the IC50 worked out at 32.5 µM. Also, the inhibition in experiment [2] is 35.4%. The fold change (FC) in experiment [3] was 0.74.

On to `O=C(O)c1ccc(-c2ccncc2)cc1O`, for which, in experiment [2], the inhibition is 22.7%. For the same compound, in experiment [3], the fold change (FC) turned out to be 0.88.

As for `O=C(O)c1ccc(-c2ccc(OCc3ccccc3)cc2)cc1O`, in experiment [1], the IC50 was found to be 10.4 µM. Moreover, the inhibition in experiment [2] was 83.4%. For the same compound, in experiment [3], the fold change (FC) turned out to be 1.11.

Take `Nc1ccc(C(=O)O)c(O)c1`: the inhibition in experiment [2] is 14.9%.

In the case of `Cc1ccc(-c2ccc(C(=O)O)c(O)c2)s1`, in experiment [2], the inhibition is 28.7%. In addition, the fold change (FC) in experiment [3] is 0.95.

For the compound `COC(=O)c1ccc(-c2ccc(C=O)o2)cc1OC`, the inhibition in experiment [2] amounted to 17.5%. Besides, in experiment [3], the fold change (FC) was found to be 0.9.

As for `O=Cc1ccc(-c2ccc(O)cc2)o1`, the inhibition in experiment [2] came to 24.2%. Moreover, the fold change (FC) in experiment [3] amounted to 0.32.

For the compound `N[C@@H](CCC(=O)Nc1ccc(O)c(C(=O)O)c1)C(=O)O`, the inhibition in experiment [2] turned out to be 7.8%.

As for `O=C(O)c1cc(-c2ccoc2)ccc1O`, the inhibition in experiment [2] is 26.6%. Also, in experiment [3], the fold change (FC) amounted to 0.89.

As to `O=C(O)c1ccc(-c2ccc(O)c(C(=O)O)c2)o1`, the figures for the inhibition in experiment [2] and in experiment [4] were 0% and 30%, respectively. Besides, the fold change (FC) in experiment [3] was 0.68.

As to `O=C(O)c1cc(Sc2nnnn2-c2ccccc2)c2ccccc2c1O`, in experiment [1], the IC50 was determined as 11.1 µM. The inhibition in experiment [2] was 75.3%. The fold change (FC) in experiment [3] is 0.99.

Regarding `O=C(O)c1ccc(-c2ccoc2)cc1O`, in experiment [2], the inhibition was found to be 22.8%. In addition, in experiment [3], the fold change (FC) worked out at 1.02.

For the compound `O=C(O)c1cc(-c2ccccc2COc2cc(F)cc(F)c2)ccc1O`, the IC50 in experiment [1] was found to be 5.8 µM. In addition, in experiment [2], the inhibition amounted to 84.5%. The fold change (FC) in experiment [3] amounted to 0.92.

Consider `O=C(O)c1cc(-c2ccccc2COc2cccc(C(F)(F)F)c2)ccc1O`, for which the IC50 in experiment [1] was found to be 3.5 µM. In addition, the inhibition in experiment [2] worked out at 96.2%; in experiment [4], 30%. Further, the fold change (FC) in experiment [3] is 0.68.

Regarding `O=C(O)c1cc(Oc2ccc([N+](=O)[O-])cc2)c2ccccc2c1O`, in experiment [1], the IC50 was 2.9 µM. Further, in experiment [2], the inhibition stood at 96.3%. Moreover, the fold change (FC) in experiment [3] was 0.77.

`O=Cc1ccc(-c2cccc(C(=O)O)c2)o1`: in experiment [2], the inhibition came out at 22.7%. Moreover, the fold change (FC) in experiment [3] worked out at 0.86.

As to `COc1ccc(COc2ccc(-c3ccc(C(=O)O)c(O)c3)cc2)cc1`, the IC50 in experiment [1] was 13.8 µM. Also, in experiment [2], the inhibition was 65%. In addition, in experiment [3], the fold change (FC) was 0.9.

In the case of `Cc1ccc(/N=N/c2cc(C(=O)O)cc3ccccc23)c(S(=O)(=O)O)c1`, the inhibition in experiment [2] stood at 1.5%.

As to `O=C(O)c1ccc(-c2ccccc2COc2cccc(C(F)(F)F)c2)cc1O`, the IC50 in experiment [1] is 4.4 µM. For the same compound, the inhibition in experiment [2] stood at 98.6%; in experiment [4] it was 30%. Moreover, in experiment [3], the fold change (FC) was 0.62.

Take `O=C(O)c1cc2ccccc2c(/N=N/c2c(O)cc(S(=O)(=O)O)c3ccccc23)c1O`: in experiment [2], the inhibition worked out at 75.1%. The fold change (FC) in experiment [3] amounted to 1.11.

With `O=C(O)c1cc(-c2cccs2)ccc1O`, the IC50 in experiment [1] was determined as 39.5 µM. Besides, the inhibition in experiment [2] worked out at 30%. Besides, in experiment [3], the fold change (FC) was found to be 0.82.
